Laboratory results as given in publication PMC2842983 (Journal of medicinal chemistry, 2010).
pIC50: −log10 of the molar value. “Also recorded” adds a separate entry of the source.

How the values were obtained:
FGFR1 kinase [1] = biological target: T1, FGFR1 kinase (Homo sapiens, UniProt P11362); experiment: ALPHAScreen assay, inhibition of FGFR1 kinase; type: biochemical; details: na = not active in the assay
PDGFR = details: cited from earlier work
insulin receptor (InsR) = details: cited from earlier work
EGFR [2] = biological target: T2, EGFR (Homo sapiens, UniProt P00533); details: cited from earlier work
T2 sequence (P00533 25-1210, species assumed): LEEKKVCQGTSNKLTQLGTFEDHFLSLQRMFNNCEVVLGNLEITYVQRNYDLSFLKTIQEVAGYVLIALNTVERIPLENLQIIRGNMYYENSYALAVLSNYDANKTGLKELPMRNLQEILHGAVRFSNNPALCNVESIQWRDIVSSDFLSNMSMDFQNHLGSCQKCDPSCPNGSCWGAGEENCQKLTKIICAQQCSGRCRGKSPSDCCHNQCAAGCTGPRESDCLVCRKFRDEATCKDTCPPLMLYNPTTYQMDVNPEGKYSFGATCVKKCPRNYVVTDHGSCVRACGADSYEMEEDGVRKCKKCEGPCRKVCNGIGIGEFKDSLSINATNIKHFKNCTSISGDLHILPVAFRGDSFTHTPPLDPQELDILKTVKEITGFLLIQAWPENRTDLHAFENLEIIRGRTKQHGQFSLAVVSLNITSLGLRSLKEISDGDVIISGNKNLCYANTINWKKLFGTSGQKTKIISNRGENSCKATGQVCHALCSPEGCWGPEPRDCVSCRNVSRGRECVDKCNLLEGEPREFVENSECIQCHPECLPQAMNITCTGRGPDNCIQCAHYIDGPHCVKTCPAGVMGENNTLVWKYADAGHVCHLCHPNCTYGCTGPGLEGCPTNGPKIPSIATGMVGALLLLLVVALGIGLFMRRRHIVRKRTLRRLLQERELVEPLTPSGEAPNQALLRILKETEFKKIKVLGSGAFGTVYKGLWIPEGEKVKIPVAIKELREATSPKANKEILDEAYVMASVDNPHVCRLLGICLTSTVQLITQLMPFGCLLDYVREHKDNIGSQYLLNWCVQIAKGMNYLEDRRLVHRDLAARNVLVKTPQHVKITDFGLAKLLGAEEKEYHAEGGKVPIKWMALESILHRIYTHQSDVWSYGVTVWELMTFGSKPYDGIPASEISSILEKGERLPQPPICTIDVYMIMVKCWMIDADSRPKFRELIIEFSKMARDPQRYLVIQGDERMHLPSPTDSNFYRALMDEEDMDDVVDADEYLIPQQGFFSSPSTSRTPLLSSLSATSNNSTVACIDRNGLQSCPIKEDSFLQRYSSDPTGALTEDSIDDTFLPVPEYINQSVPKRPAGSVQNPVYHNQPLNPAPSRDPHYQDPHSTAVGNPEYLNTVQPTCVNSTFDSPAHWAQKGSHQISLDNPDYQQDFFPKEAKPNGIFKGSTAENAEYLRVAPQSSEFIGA

FGFR1 kinase [3] = biological target: T1, FGFR1 kinase; details: cited from earlier work; for pIC50: read-out: IC50 for FGFR1 kinase activity
[4] = tested on: Src, InsR, EGFR, PDGFR, and several other kinases; details: cited from earlier work
EGFR [5] = biological target: T2, EGFR; experiment: ALPHAScreen kinase assay, EGFR; type: biochemical
In short: (§1)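 Recombinant kinase was sourced commercially. In the AlphaScreen format, kinase, biotinylated peptide, ATP and test compound were combined across 10 wells, typically spanning 0.01 µM to 250 µM compound. Phosphorylation ran for 30 minutes and was stopped with EDTA. Phosphopeptide was detected with anti-phosphotyrosine acceptor beads and streptavidin donor beads, and IC50 was derived from the concentration series.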

InsR = InsR (Homo sapiens, UniProt P06213); experiment: ALPHAScreen kinase assay, InsR; type: biochemical; details: kinase from Millipore, na = not active
InsR, sequence (P06213 28-1382, species assumed): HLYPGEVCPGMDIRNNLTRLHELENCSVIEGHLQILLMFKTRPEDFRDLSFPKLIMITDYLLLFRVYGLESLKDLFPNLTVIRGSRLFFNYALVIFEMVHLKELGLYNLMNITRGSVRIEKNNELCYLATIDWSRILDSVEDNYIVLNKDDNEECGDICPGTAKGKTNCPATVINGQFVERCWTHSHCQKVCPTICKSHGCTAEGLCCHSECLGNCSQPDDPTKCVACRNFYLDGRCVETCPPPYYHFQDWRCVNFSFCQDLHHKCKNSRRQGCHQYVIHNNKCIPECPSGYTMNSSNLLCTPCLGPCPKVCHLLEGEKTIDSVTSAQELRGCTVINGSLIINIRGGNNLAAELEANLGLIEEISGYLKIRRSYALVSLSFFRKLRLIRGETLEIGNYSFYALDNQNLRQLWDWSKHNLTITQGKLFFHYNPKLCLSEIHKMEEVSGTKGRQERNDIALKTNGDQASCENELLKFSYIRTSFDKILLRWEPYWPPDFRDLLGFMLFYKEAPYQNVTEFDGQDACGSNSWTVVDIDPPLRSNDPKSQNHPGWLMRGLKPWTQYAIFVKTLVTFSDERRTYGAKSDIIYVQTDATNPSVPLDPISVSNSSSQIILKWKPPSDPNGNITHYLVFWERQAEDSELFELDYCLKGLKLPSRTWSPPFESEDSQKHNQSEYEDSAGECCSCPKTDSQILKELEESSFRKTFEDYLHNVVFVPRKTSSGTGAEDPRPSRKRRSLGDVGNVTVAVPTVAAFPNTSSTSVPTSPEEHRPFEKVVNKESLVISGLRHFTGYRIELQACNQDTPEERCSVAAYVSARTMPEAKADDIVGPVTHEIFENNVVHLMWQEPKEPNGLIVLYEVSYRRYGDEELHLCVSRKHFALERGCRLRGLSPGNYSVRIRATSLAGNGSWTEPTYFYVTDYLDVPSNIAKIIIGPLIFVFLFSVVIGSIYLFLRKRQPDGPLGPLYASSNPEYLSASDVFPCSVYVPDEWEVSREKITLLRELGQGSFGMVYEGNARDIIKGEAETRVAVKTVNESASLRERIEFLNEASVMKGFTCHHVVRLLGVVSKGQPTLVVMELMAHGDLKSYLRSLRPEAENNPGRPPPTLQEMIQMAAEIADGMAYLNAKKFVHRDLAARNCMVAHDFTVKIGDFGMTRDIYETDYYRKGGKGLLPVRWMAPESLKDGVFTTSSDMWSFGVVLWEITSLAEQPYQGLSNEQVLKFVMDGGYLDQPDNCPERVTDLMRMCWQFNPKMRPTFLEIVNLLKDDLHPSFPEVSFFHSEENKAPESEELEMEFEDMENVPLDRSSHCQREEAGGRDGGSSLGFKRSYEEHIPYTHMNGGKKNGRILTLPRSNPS
In short: as §1

T1 sequence (P11362 478-767 limits assumed): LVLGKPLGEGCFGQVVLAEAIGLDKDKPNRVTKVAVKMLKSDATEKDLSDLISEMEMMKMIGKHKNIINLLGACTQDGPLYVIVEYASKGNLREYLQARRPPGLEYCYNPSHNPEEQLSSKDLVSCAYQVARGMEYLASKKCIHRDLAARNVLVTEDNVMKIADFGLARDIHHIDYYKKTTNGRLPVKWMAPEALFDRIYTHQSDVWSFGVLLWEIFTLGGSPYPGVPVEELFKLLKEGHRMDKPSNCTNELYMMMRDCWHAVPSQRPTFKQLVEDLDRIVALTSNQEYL

COc1cccc(-c2nc(=O)c3c4c(sc3[nH]2)CC(C)CC4)c1 (centres unmarked) [compound 36]
IC50 for inhibition of FGFR1 kinase (FGFR1 kinase [1]): do not inhibit

O=CN1CCN(c2ccc(/C=C3\C(=O)Nc4ccccc43)cc2)CC1 [compound 1, SU4984]
inhibition of PDGFR kinase activity (PDGFR): inhibits | inhibition of InsR kinase activity (insulin receptor (InsR)): inhibits | inhibition of EGFR kinase activity (EGFR [2]): does not inhibit | pIC50 (FGFR1 kinase [3]): 4.70 to 5.00

CCN(CC)CCCCNc1ncc2cc(-c3cc(OC)cc(OC)c3)c(NC(=O)NC(C)(C)C)nc2n1 [compound 3, PD173074]
IC50 for other kinases relative to FGFR1 [4]: ≥ 1000 fold | potency of FGFR1 inhibition (FGFR1 kinase [3]): nanomolar potency

COc1ccc(-c2nc(=O)c3c4c(sc3[nH]2)CC(C)CC4)cc1OC (centres unmarked) [compound 35]
IC50 for inhibition of FGFR1 kinase (FGFR1 kinase [1]): do not inhibit

COc1cc(-c2nc(=O)c3c([nH]2)sc2cc(C(F)(F)F)ccc23)ccc1OCC(=O)O [compound 39]
IC50 for inhibition of FGFR1 kinase (FGFR1 kinase [1]): eliminated activity

COc1cc(-c2nc(=O)c3c([nH]2)sc2ccc(C)cc23)ccc1OCC(=O)O [compound 40]
pIC50 (EGFR [5]): 5.70 | IC50 InsR (InsR): does not inhibit; also recorded: no inhibition

Cc1c[nH]c(/C=C2\C(=O)Nc3ccccc32)c1CCC(=O)O [compound 2, SU5402]
inhibition of PDGFR kinase activity (PDGFR): weak inhibitor | inhibition of InsR kinase activity (insulin receptor (InsR)): does not inhibit | inhibition of EGFR kinase activity (EGFR [2]): does not inhibit | pIC50 (FGFR1 kinase [3]): 4.70 to 5.00

CCOc1cc(/C=C2\NC(=S)NC2=O)ccc1OCCCOc1cc(C)cc(C)c1 [compound 29]
IC50 for inhibition of FGFR1 kinase (FGFR1 kinase [1]): weak activity

COCc1cc(/C=C2\NC(=S)NC2=O)ccc1OCCCOc1cc(C)cc(C)c1 [compound 30]
IC50 for inhibition of FGFR1 kinase (FGFR1 kinase [1]): weak activity
